{
  "source": "paper PMC3141330",
  "about": "(Biochemistry, 2010)",
  "key": {"Hsp70 and Hsp90": {"test_system": "Hsp70 and Hsp90", "conditions": "ref [18], cited from earlier work"}, "CHIP [1]": {"molecular_target": "T1, CHIP (Homo sapiens, UniProt Q9UNE7)", "T1 sequence (Q9UNE7 1-303)": "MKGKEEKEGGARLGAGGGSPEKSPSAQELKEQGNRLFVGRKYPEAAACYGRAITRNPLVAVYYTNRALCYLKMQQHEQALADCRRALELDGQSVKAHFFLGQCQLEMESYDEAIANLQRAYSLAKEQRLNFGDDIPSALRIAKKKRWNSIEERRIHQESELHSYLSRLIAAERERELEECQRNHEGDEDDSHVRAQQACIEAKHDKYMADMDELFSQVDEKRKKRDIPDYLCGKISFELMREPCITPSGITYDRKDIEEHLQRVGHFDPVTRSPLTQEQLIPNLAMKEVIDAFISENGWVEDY", "format": "biochemical", "conditions": "discussion summary", "procedure,_shortened": "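Reactions contained 0.091 µM human UBE1, 20 µM UbcH5c, 20 µM CHIP, 100 µM Hsp70 T13G ±188 µM model client peptide. Buffer: 50 mM Tris pH 7.4, 150 mM KCl, 10 mM NaCl, 3 mM MgCl2, 10 mM ATP, 0.1 mM βME. Preincubated 30°C ~10 min, started with 0.5 mM ubiquitin. Timed aliquots ran on Coomassie SDS-PAGE; ubiquitin per CHIP monomer fitted linearly early (slope = rate); three independent experiments, SD.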"}, "[2]": {"test_system": "Hsp90-dependent client proteins", "conditions": "CFTRΔF508 and wild-type CFTR; ref [36]; cited from earlier work"}, "CHIP [3]": {"molecular_target": "T1, CHIP", "experiment": "ITC: C-terminal peptides of Hsp70 or Hsp90", "format": "binding", "conditions": "dimer and tetramer species of CHIP, data not shown"}, "Hsp90 [4]": {"test_system": "Hsp90", "conditions": "ref [32]; cited from earlier work"}, "[5]": {"test_system": "CHIP in BT474 breast cancer cells", "experiment": "Quantitative Western blot: CHIP in BT474 cells after 17-AAG", "format": "cell-based", "conditions": "BT474, 0.178 µM 17-AAG, 7 or 14 hours; CHIP monomer; constant versus normal", "procedure,_shortened": "(§1)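 BT474 cells, seeded overnight, were exposed to 0.178 µM test compound (Hsp90 inhibitor) for 7 or 14 h; untreated cells were harvested at 15 h. Cells were counted, then lysed in SDS buffer. Extract from 35,000 cells (Hsp70, Hsp90, HOP) or 70,000 cells (CHIP) was blotted with ECL detection against a linear purified-protein calibration series. Values were converted via cell number and a cell volume of 3.5×10⁻⁶ µl.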"}, "HER2/neu": {"test_system": "HER2/neu", "conditions": "Hsp90 inhibition in cells; CHIP-dependent; ref [17]; cited from earlier work"}, "[6]": {"test_system": "Hsp90 in BT474 breast cancer cells", "experiment": "Quantitative Western blot: Hsp90 in BT474 cells after 17-AAG", "format": "cell-based", "conditions": "BT474, 0.178 µM 17-AAG, 7 or 14 hours; Hsp90 dimer; same as normal", "procedure,_shortened": "as §1"}, "[7]": {"test_system": "Hsp70 in BT474 breast cancer cells", "experiment": "Quantitative Western blot: Hsp70 in BT474 cells after 17-AAG", "format": "cell-based", "conditions": "BT474, 0.178 µM 17-AAG, 7 or 14 hours; ~10 µM (monomer) under normal conditions", "procedure,_shortened": "as §1"}, "[8]": {"test_system": "HOP in BT474 breast cancer cells", "experiment": "Quantitative Western blot: HOP in BT474 cells after 17-AAG", "format": "cell-based", "conditions": "BT474, 0.178 µM 17-AAG, 7 or 14 hours; HOP monomer; same as normal", "procedure,_shortened": "as §1"}, "[9]": {"test_system": "HER2 in BT474 breast cancer cells", "experiment": "Western blot: HER2 in BT474 cells after 17-AAG", "format": "cell-based", "conditions": "BT474, 0.178 µM 17-AAG, 7 or 14 hours; qualitative, GAPDH loading control"}, "Hsp90 [10]": {"test_system": "Hsp90", "experiment": "Control Ni-NTA pull-down of HOP by His6-Hsp90", "format": "binding", "conditions": "20 µM His6-Hsp90, 20 µM HOP without His6-tag, 150 mM KCl, 3 mM MgCl2, Ni-NTA, 4°C"}, "Hsp90 [11]": {"test_system": "Hsp90", "experiment": "Competition pull-down: HOP versus GST-CHIP for Hsp90", "format": "binding", "procedure,_shortened": "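GST-CHIP (10 µM) and His6-Hsp90 (10 µM), or subsets as controls, were mixed with 3–30 µM His6-HOP in 50 mM Tris pH 7.4, 10 mM NaCl, 5 mM βME. Mixtures were held on ice ~10 min, then rotated with glutathione agarose at 4°C for 1 h and washed 4×. Bound protein was eluted in SDS buffer and resolved by Coomassie SDS-PAGE.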"}, "Hsp90 [12]": {"test_system": "Hsp90", "conditions": "human Hsp90; ref [19]; cited from earlier work"}, "CHIP [13]": {"test_system": "CHIP", "conditions": "'normal' non-Hsp90 inhibited cells, cycloheximide; ref [17]; cited from earlier work"}, "Hsp70": {"test_system": "Hsp70", "conditions": "ref [35]; cited from earlier work"}},
  "note": "Values joined by “and” are separate entries in the source; they are usually repeats but may differ in a detail not shown here. Equal values may be shown once. “Also recorded” adds a separate entry of the source.",
  "data": [
    {"molecule": "Carboxyl terminus of Hsc70-interacting protein [CHIP]", "values": [
      {"measurement": "effect of CHIP over-expression on Hsp70 levels (in words)", "setting": "Hsp70 and Hsp90; over-expression of CHIP", "value": "decrease in Hsp70 levels"},
      {"measurement": "effect of CHIP on half-life of Hsp70 and Hsp90 (in words)", "setting": "Hsp70 and Hsp90", "value": "greatly decreased the half-life of both Hsp70 and Hsp90, with degradation of Hsp70 being more pronounced"},
      {"measurement": "rate of ubiquitination at substrate concentrations much above KM", "setting": "CHIP [1]", "value": "~ 0.1 ubiquitin molecules attached/CHIP monomer/minute"},
      {"measurement": "degradation of CFTR on increase in CHIP concentration (in words)", "setting": "[2]", "value": "leads to degradation of a cystic fibrosis causing mutant of Hsp70/Hsp90 client protein CFTR, CFTRΔF508; also recorded: also leads to degradation of wild-type CFTR"},
      {"measurement": "binding of both CHIP oligomeric species to Hsp70 (in words)", "setting": "CHIP [3]", "value": "both oligomeric species of CHIP bind Hsp70 with the same binding affinity and stoichiometry"}
    ]},
    {"molecule": "C=CCNC1=C2C[C@@H](C)C[C@H](OC)[C@H](O)[C@@H](C)/C=C(\\C)[C@H](OC(N)=O)[C@@H](OC)/C=C\\C=C(/C)C(=O)NC(=CC1=O)C2=O", "note": "[17-AAG]", "values": [
      {"measurement": "binding to Hsp90 (in words)", "setting": "Hsp90 [4]", "value": "binds to the ATP binding pocket and renders the chaperone unable to facilitate client protein folding process"},
      {"measurement": "CHIP concentration upon 17-AAG treatment", "setting": "[5]", "value": "~ 0.1 µM"},
      {"measurement": "degradation of HER2/neu (in words)", "setting": "HER2/neu", "value": "client proteins such as the oncoprotein HER2/neu undergo rapid CHIP-dependent degradation; also recorded: rapid degradation of the Hsp70/Hsp90 client protein HER2/neu"},
      {"measurement": "Hsp90 level upon 17-AAG treatment", "setting": "[6]", "value": "~ 5 µM"},
      {"measurement": "total Hsp70 cellular concentration upon 17-AAG treatment", "setting": "[7]", "value": "39 µM and ~ 39 µM"},
      {"measurement": "HOP level upon 17-AAG treatment", "setting": "[8]", "value": "~ 3 µM"},
      {"measurement": "HER2 levels upon 17-AAG treatment (in words)", "setting": "[9]", "value": "decrease in HER2 levels"}
    ]},
    {"molecule": "Hsp70/Hsp90 organizing protein [HOP]", "values": [
      {"measurement": "pull-down of HOP by Hsp90 (in words)", "setting": "Hsp90 [10]", "value": "the HOP and Hsp90 interaction is stable; also recorded: HOP does not bind non-specifically to the resin but binds to Hsp90"},
      {"measurement": "competition with CHIP for binding to Hsp90 (in words)", "setting": "Hsp90 [11]; 3-30 µM His6-HOP, 10 µM GST-CHIP, 10 µM His6-Hsp90, 50 mM Tris pH 7.4, 10 mM NaCl, 5 mM βME, 4°C 1 hour, glutathione agarose", "value": "CHIP does not pull-down HOP through Hsp90, but that HOP and CHIP compete for binding to Hsp90; also recorded: HOP is competing with CHIP for binding to Hsp90"},
      {"measurement": "binding of HOP to CHIP, control (in words)", "setting": "Hsp90 [11]; control lanes, glutathione agarose pull-down with GST-CHIP", "value": "HOP does not bind to CHIP"}
    ]},
    {"molecule": "Hsp90: heat shock induced homo-dimeric molecular chaperone; recombinant His6-Hsp90β", "values": [
      {"measurement": "kcat of ATP hydrolysis by Hsp90", "setting": "Hsp90 [12]", "value": "~ 0.09 min^−1"}
    ]},
    {"molecule": "COC1=C2C[C@@H](C)C[C@H](OC)[C@H](O)[C@@H](C)/C=C(\\C)[C@H](OC(N)=O)[C@@H](OC)/C=C\\C=C(/C)C(=O)NC(=CC1=O)C2=O", "note": "[geldanamycin]", "values": [
      {"measurement": "degradation of HER2/neu (in words)", "setting": "HER2/neu", "value": "rapid degradation of the Hsp70/Hsp90 client protein HER2/neu"}
    ]},
    {"molecule": "HER2: oncoprotein, Hsp70/Hsp90 client protein", "values": [
      {"measurement": "half life of HER2 in normal cells", "setting": "CHIP [13]", "value": "less than 1 hour"}
    ]},
    {"molecule": "Hsp70: heat shock induced monomeric molecular chaperone; recombinant His6-Hsp70", "values": [
      {"measurement": "kcat for client peptide stimulated hydrolysis of ATP by Hsp70", "setting": "Hsp70", "value": "0.0017 to 0.005", "unit": "s⁻¹"}
    ]}
  ]
}
